What is called IC50 is the midpoint of a concentration-inhibition curve. A lower IC50 goes with greater potency. The inhibition in vivo is how much of the control response was suppressed.

The source of these data is ChEMBL document CHEMBL1777756, “Discovery of Novel Benzo[a]phenoxazine SSJ-183 as a Drug Candidate for Malaria” (ACS Med Chem Lett, 2010).

One data set relates to Plasmodium falciparum. Kind of data set: Antimalarial activity against chloroquine and pyrimethamine resistant Plasmodium falciparum K1. The class given is functional, organism-based. In outline:
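IC50 was determined in vitro against the chloroquine- and pyrimethamine-resistant P. falciparum K1 strain. Values are the mean of two independent assays.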

A further data set has as its system L6. Kind of data set: Cytotoxicity against rat L6 cells. It is filed as cell-based. Summed up: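 Cytotoxicity was tested against L-6 rat myoblasts, with IC50 determined. Values are the mean of two independent assays.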
Data set [1] can be described thus: Selectivity index, ratio of IC50 for rat L6 cells to IC50 for Plasmodium falciparum K1. The class given is toxicity, cell-based. The conditions noted are these: read-out: Ratio IC50. In outline: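 Selectivity index is IC50 against L-6 cells divided by IC50 against chloroquine/pyrimethamine-resistant P. falciparum K1. Each IC50 is the mean of two independent assays.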

In data set [2] the test system is Plasmodium berghei. In words: Antimalarial activity against Plasmodium berghei NK-65 infected in ICR mouse assessed as inhibition of parasitemia at 100 mg/kg, po administered as single dose on day 1 measured on day 4. It is filed as functional. In outline:
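Compound was formulated at 100 mg/kg in 5% glucose/10% ethanol or in 7% Tween 80/3% ethanol. The suspension was given as a single oral dose on day 1 to female ICR mice infected with P. berghei NK-65. Parasitemia was determined on day 4 after infection. Treated-group mean is expressed as percent difference from the control-group mean.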

Data set [3] deals with Plasmodium berghei. Kind of data set: Antimalarial activity against Plasmodium berghei NK-65 infected in ICR mouse assessed as survival days at 100 mg/kg, po administered as single dose (reference value: 6 days). The class given is functional. Summed up: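 Female ICR mice infected with P. berghei NK-65 received a single oral dose of 100 mg/kg on day 1. The compound was given as a suspension in 5% glucose/10% ethanol or in 7% Tween 80/3% ethanol. Parasitemia was read on day 4 as percent reduction relative to untreated controls, and mean survival days were recorded.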

`c1ccc2/c(=N/c3ccncc3)cc3oc4cc(N5CCOCC5)ccc4nc-3c2c1`: the IC50 turned out to be 29 nM with Plasmodium falciparum and 96900 nM with L6. Moreover, in data set [1], the selectivity ratio amounted to 3340. In addition, in the data set on Plasmodium berghei [2], the inhibition in vivo at 100 mg/kg was found to be 97.9%. Also, the MSD in the data set with Plasmodium berghei [3] came to 7.3 days.

For the compound `CCN(CC)c1ccc2nc3c4ccccc4/c(=N\c4cccnc4)cc-3oc2c1`, the IC50 in the data set with Plasmodium falciparum amounted to 23 nM; in the data set on L6 it was 117000 nM. The selectivity ratio in data set [1] was 5090. Further, in the data set with Plasmodium berghei [2], the inhibition in vivo at 100 mg/kg turned out to be 62.7%. Further, the MSD in the data set on Plasmodium berghei [3] came out at 10 days.

With `CCN(CCNS(C)(=O)=O)c1cc(C)c2nc3c4ccccc4/c(=N/c4ccncc4)cc-3oc2c1.Cl.Cl`, the IC50 was found to be 17 nM in the data set with Plasmodium falciparum and 14800 nM with L6. Also, in data set [1], the selectivity ratio was found to be 887. For the same compound, the inhibition in vivo at 100 mg/kg in the data set with Plasmodium berghei [2] is over 99.9%. Besides, the MSD with Plasmodium berghei [3] came to 15.7 days.

Take `CCN(CC)c1ccc2nc3c4ccc(Br)cc4/c(=N/c4ccccn4)cc-3oc2c1`: the IC50 in the data set on Plasmodium falciparum is 38 nM; in the data set on L6, over 190000 nM. Moreover, the selectivity ratio in data set [1] is over 5010. In addition, the inhibition in vivo at 100 mg/kg with Plasmodium berghei [2] amounted to 12.7%. The MSD in the data set on Plasmodium berghei [3] came to 6.3 days.

`CCN(CC)c1ccc2nc3c4ccccc4/c(=N\c4ncccn4)cc-3oc2c1`: the IC50 came to 5 nM in the data set with Plasmodium falciparum and 13600 nM in the data set with L6. Also, the selectivity ratio in data set [1] was determined as 2730. Besides, in the data set on Plasmodium berghei [2], the inhibition in vivo at 100 mg/kg stood at 3.3%. The MSD with Plasmodium berghei [3] worked out at 6.3 days.

Regarding `CC[N+](CC)=c1ccc2nc3c(ccc4ccccc43)oc-2c1`, the values for the concentration for half-maximal inhibition (IC50) with Plasmodium falciparum and with L6 were 606 nM and 3820 nM, respectively. For the same compound, in data set [1], the selectivity ratio came out at 6.3.

`CCCN(CCC)c1ccc2nc3c4ccccc4/c(=N/c4ccncc4)cc-3oc2c1.Cl.Cl`: the IC50 with Plasmodium falciparum is 50 nM; in the data set with L6, 67100 nM. Moreover, the selectivity ratio in data set [1] is 1340. The inhibition in vivo at 100 mg/kg with Plasmodium berghei [2] came out at 15.3%. Further, the MSD with Plasmodium berghei [3] was found to be 6.3 days.

For `CCN(CC)c1ccc2nc3c4ccccc4/c(=N\c4ccc5ccccc5n4)cc-3oc2c1`, the IC50 in the data set on Plasmodium falciparum is 27 nM; in the data set with L6 it was 67900 nM. For the same compound, the selectivity ratio in data set [1] is 2520. For the same compound, the inhibition in vivo at 100 mg/kg in the data set on Plasmodium berghei [2] was determined as 81%. Moreover, the MSD in the data set on Plasmodium berghei [3] amounted to 10.3 days.

Turning to `CCN(CC)c1ccc2nc3c4ccccc4/c(=N/c4cc[n+](C)cc4)cc-3oc2c1.[I-]`, the IC50 was found to be 9 nM with Plasmodium falciparum and 1560 nM in the data set on L6. In addition, the selectivity ratio in data set [1] came to 174. Also, the inhibition in vivo at 100 mg/kg with Plasmodium berghei [2] came to 22%. Further, in the data set on Plasmodium berghei [3], the MSD is 6.6 days.

On to `CCN(CC)c1ccc2nc3c4ccccc4/c(=N/c4ccc(C)cc4)cc-3oc2c1.Cl`, for which the IC50 with Plasmodium falciparum was 232 nM; with L6, 123000 nM. The selectivity ratio in data set [1] turned out to be 531. For the same compound, in the data set with Plasmodium berghei [2], the inhibition in vivo at 100 mg/kg amounted to 0%. Besides, the MSD with Plasmodium berghei [3] is 6.3 days.

On to `CCN(CC)c1ccc2nc3c4ccccc4/c(=N\c4ncc(Cl)cc4Cl)cc-3oc2c1`, for which the IC50 in the data set with Plasmodium falciparum worked out at 63 nM; in the data set with L6, 180000 nM. In addition, in data set [1], the selectivity ratio worked out at 2860. Further, the inhibition in vivo at 100 mg/kg in the data set with Plasmodium berghei [2] was determined as 14.7%. The MSD in the data set with Plasmodium berghei [3] came out at 6.3 days.

For `CCN(CC)c1cc(C)c2nc3c4ccccc4/c(=N/c4ccncc4)cc-3oc2c1.Cl.Cl`, the values for the IC50 in the data set with Plasmodium falciparum and in the data set with L6 were 180 nM and 86600 nM, respectively. The selectivity ratio in data set [1] stood at 481. Further, the inhibition in vivo at 100 mg/kg in the data set on Plasmodium berghei [2] is 99.7%. Also, the MSD with Plasmodium berghei [3] turned out to be 13 days.

Take `CN(C)c1ccc2nc3c4ccccc4/c(=N/c4ccncc4)cc-3oc2c1`: the IC50 is 8.1 nM with Plasmodium falciparum and 165000 nM in the data set with L6. For the same compound, the selectivity ratio in data set [1] was determined as 20400. Also, the inhibition in vivo at 100 mg/kg in the data set with Plasmodium berghei [2] is over 99.9%. In the data set on Plasmodium berghei [3], the MSD turned out to be 10 days.

`CCN(CC)c1ccc2nc3c4ccc(Br)cc4/c(=N/c4ccncc4)cc-3oc2c1`: the values for the IC50 in the data set on Plasmodium falciparum and with L6 were 11 nM and over 190000 nM, respectively. Moreover, in data set [1], the selectivity ratio was over 17300. For the same compound, in the data set on Plasmodium berghei [2], the inhibition in vivo at 100 mg/kg worked out at 14.2%. The MSD with Plasmodium berghei [3] came out at 6.6 days.

Consider `CCN(CC)c1ccc2nc3c4ccccc4/c(=N/c4nc5ccc(OC)cc5s4)cc-3oc2c1`, for which the figures for the IC50 in the data set with Plasmodium falciparum and with L6 were 112 nM and 168000 nM, respectively. In addition, the selectivity ratio in data set [1] worked out at 1490. Further, the inhibition in vivo at 100 mg/kg in the data set on Plasmodium berghei [2] came out at 11.4%. In addition, the MSD with Plasmodium berghei [3] amounted to 6.3 days.

`CC[N+](CC)=c1ccc2nc3c(cc(N)c4ccccc43)oc-2c1.[Cl-]` [NILE BLUE HYDROCHLORIDE]: the IC50 came out at 15.6 nM in the data set on Plasmodium falciparum and 43100 nM with L6. In data set [1], the selectivity ratio was found to be 2760. The inhibition in vivo at 100 mg/kg in the data set with Plasmodium berghei [2] was determined as 15%. Further, in the data set with Plasmodium berghei [3], the MSD was 6.6 days.

On to `CCCCN(CCCC)c1ccc2nc3c4ccccc4/c(=N/c4ccncc4)cc-3oc2c1.Cl.Cl`, for which the IC50 with Plasmodium falciparum was found to be 195 nM; in the data set with L6 it was 63800 nM. Further, the selectivity ratio in data set [1] came out at 327. In addition, the inhibition in vivo at 100 mg/kg in the data set with Plasmodium berghei [2] is 5.6%. Besides, the MSD in the data set on Plasmodium berghei [3] was 6.3 days.

`CCN(CC)c1ccc2nc3c4ccccc4/c(=N/c4ccccc4)cc-3oc2c1.Cl`: the IC50 in the data set with Plasmodium falciparum is 191 nM; in the data set with L6, 165000 nM. Besides, the selectivity ratio in data set [1] was found to be 863. For the same compound, the inhibition in vivo at 100 mg/kg in the data set with Plasmodium berghei [2] came to 0%. In the data set with Plasmodium berghei [3], the MSD stood at 6.3 days.

As to `CCN(CC)c1ccc2nc3c4ccccc4/c(=N/c4cc[n+](Cc5ccccc5)cc4)cc-3oc2c1.[Cl-]`, the IC50 in the data set with Plasmodium falciparum amounted to 24 nM; in the data set on L6 it was 750 nM. For the same compound, the selectivity ratio in data set [1] turned out to be 31. The inhibition in vivo at 100 mg/kg in the data set on Plasmodium berghei [2] was 39%. Moreover, in the data set on Plasmodium berghei [3], the MSD was 7.3 days.

In the case of `CCN(CC)c1ccc2nc3c4ccccc4c(=O)cc-3oc2c1` [NILE RED], the IC50 is 868 nM in the data set on Plasmodium falciparum and 65900 nM in the data set on L6. The selectivity ratio in data set [1] is 76. In addition, the inhibition in vivo at 100 mg/kg in the data set with Plasmodium berghei [2] is 15%. Further, in the data set with Plasmodium berghei [3], the MSD was 6.3 days.

For the compound `CCN(CC)CCCC(C)Nc1ccnc2cc(Cl)ccc12` (stereo not given) [CHLOROQUINE], in the data set with Plasmodium berghei [2], the inhibition in vivo at 100 mg/kg was over 99.9%. Also, the MSD in the data set on Plasmodium berghei [3] amounted to 12.6 days.

As for `CCN(CC)c1ccc2nc3c4ccccc4/c(=N\c4ccccn4)cc-3oc2c1`, the IC50 with Plasmodium falciparum came to 15 nM; with L6, 15800 nM. The selectivity ratio in data set [1] came to 1050. Also, the inhibition in vivo at 100 mg/kg in the data set with Plasmodium berghei [2] was over 99.9%. The MSD with Plasmodium berghei [3] amounted to 8.3 days.
